Experimental data reported in ChEMBL document CHEMBL1125823, “2-Phenylindole-linked [2-(aminoalkyl)pyridine]dichloroplatinum(II): complexes with a selective action on estrogen receptor positive mammary tumors” (1991).
Each block holds one substance with its values, some of them ahead of it.

Tests used:
MCF7 [1] = test: Effect on Estrogen receptor positive MCF-7 human breast cancer cell proliferation at 1x10E-6M (control = 62.7+/-8.8); type: functional
Method in brief: (§1)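 MCF-7 cells were kept in MEM with 5% charcoal-treated newborn calf serum and phenol red for 2 weeks, then about 2×10^4 cells were plated per well. Compounds in 0.1% DMF were added 2 days later and renewed on day 4; DMF alone served as control. Coulter cell counts were taken on day 5; mean of six dishes ± SD; % T/C.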

Mus musculus [2] = organism: Mus musculus; test: Antitumor activity in hormone-dependent transplant MXT mammary tumor bearing mice at 20 mg (control=197+/-130); type: functional, organism-based
MCF7 [3] = test: Effect on Estrogen receptor positive MCF-7 human breast cancer cell proliferation at 5x10E-7M (control = 62.7+/-8.8); type: functional; method in brief: as §1
MCF7 [4] = test: Effect on [3H]thymidine incorporation into estrogen receptor positive MCF-7 human breast cancer cells at 1x10E-6M; type: functional
Method in brief: (§2)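 MCF-7 cells were grown in MEM with charcoal-treated 5% newborn calf serum and phenol red, then treated with compounds in 0.1% DMF (renewed on day 4) alongside DMF controls. They were labeled 3 days later with 1 µCi [³H]thymidine per well for 2 h, and incorporated radioactivity per dish was measured; mean of six dishes ± SD; % T/C.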

MCF7 [5] = test: Effect on [3H]thymidine incorporation into estrogen receptor positive MCF-7 human breast cancer cells at 5x10E-6M; type: functional
Method in brief: (§3)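 MCF-7 cells in improved MEM with glutamine, gentamycin and 5% newborn calf serum, switched to charcoal-treated serum two weeks ahead; phenol red present; 37 °C, 5% CO2. About 2×10^4 cells plated per well; compound in 0.1% DMF added 2 days later, renewed on day 4; labelled 3 days later with 1 μCi [3H]thymidine per well for 2 h; cpm/dish, mean of six dishes ± SD.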

[6] = target: T1, Estrogen receptor (Mus musculus) (UniProt O08537+P19785); test: Uterotrophic effect in mice as relative uterine weight(mg) at 250 ug (control = 14.5+/-2.1); type: functional, tissue-based
T1 sequence (P19785 whole entry, looked up, chain 1 of 2): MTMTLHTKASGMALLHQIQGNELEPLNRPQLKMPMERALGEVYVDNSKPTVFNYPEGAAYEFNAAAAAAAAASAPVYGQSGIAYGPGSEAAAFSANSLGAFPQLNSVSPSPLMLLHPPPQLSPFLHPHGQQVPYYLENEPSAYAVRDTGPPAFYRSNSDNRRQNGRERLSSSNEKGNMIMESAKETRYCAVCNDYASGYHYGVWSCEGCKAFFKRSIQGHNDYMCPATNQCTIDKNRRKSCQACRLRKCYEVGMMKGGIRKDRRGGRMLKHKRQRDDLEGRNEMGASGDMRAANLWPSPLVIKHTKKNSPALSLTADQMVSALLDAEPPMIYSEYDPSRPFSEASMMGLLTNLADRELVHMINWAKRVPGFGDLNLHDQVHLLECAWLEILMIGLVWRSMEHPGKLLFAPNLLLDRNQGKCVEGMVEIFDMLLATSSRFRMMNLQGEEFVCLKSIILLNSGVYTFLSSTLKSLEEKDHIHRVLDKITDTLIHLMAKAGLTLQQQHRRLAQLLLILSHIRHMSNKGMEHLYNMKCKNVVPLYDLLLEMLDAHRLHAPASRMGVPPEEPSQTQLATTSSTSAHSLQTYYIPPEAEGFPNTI
T1 sequence (O08537 whole entry, looked up, chain 2 of 2): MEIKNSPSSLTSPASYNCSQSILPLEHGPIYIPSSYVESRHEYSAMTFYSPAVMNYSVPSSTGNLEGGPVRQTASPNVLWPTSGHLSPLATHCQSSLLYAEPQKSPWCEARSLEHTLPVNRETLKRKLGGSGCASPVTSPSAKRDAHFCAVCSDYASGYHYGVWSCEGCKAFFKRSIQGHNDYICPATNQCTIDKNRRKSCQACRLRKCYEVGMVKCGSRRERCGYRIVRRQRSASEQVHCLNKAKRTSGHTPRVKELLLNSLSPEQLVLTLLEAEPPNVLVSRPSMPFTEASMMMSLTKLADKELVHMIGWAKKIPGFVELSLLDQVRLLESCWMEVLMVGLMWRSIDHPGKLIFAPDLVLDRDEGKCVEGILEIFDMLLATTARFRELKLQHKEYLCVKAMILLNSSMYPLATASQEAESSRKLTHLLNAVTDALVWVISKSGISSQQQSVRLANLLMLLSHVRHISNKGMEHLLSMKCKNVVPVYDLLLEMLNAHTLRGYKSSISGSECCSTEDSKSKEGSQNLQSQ
Method in brief: (§4)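 Immature mice dosed sc per animal on three consecutive days; vehicle controls. Killed and weighed 24 h after last injection; uteri fixed in Bouin solution 2 h, washed with alcoholic LiCl, dried at 100 °C for 24 h. Relative uterus weight = uterine dry weight (mg)/body weight (g) × 100; mean of 6-10 animals ± SD.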

MCF7 [7] = test: Effect on [3H]thymidine incorporation into estrogen receptor positive MCF-7 human breast cancer cells at 1x10E-6M (control = 48.6+/-3.6); type: functional; method in brief: as §2
MCF7 [8] = test: Effect on [3H]thymidine incorporation into estrogen receptor positive MCF-7 human breast cancer cells at 5x10E-6M (control = 48.6+/-3.6); type: functional; method in brief: as §3
[9] = target: T1, Estrogen receptor (Mus musculus); test: Uterotrophic effect in mice as relative uterine weight(mg) at 25 ug (control = 14.5+/-2.1); type: functional, tissue-based; method in brief: as §4
MCF7 [10] = test: Effect on Estrogen receptor positive MCF-7 human breast cancer cell proliferation at 1x10E-6M; type: functional; method in brief: as §1
MCF7 [11] = test: Effect on Estrogen receptor positive MCF-7 human breast cancer cell proliferation at 5x10E-6M; type: functional; method in brief: as §1
MCF7 [12] = test: Effect on Estrogen receptor positive MCF-7 human breast cancer cell proliferation at 5x10E-6M (control = 62.7+/-8.8); type: functional; method in brief: as §1
[13] = target: T1, Estrogen receptor (Mus musculus); test: Anti-uterotrophic effect in hormone-dependent transplant MXT bearing mice as relative uterine weight in treated and control mice at 20 mg (control=100+/-24); type: functional
Mus musculus [14] = organism: Mus musculus; test: Relative tumor weight in treated compared to control mice bearing hormone-dependent transplanted MXT mammary tumors at 20 mg; type: functional, organism-based
[15] = target: T1, Estrogen receptor (Mus musculus); test: Anti-uterotrophic effect in mice as relative uterine weight(mg) at 250 ug; type: functional
Method in brief: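 Immature mice received the compound sc per animal on three consecutive days, alone or with 0.4 µg estrone per animal per day. Uteri were taken 24 h after the last injection, Bouin-fixed, dried at 100 °C for 24 h and weighed. Relative uterus weight = dry weight (mg)/body weight (g) × 100; mean of 6-10 animals ± SD; Mann-Whitney U test.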

MCF7 [16] = test: Effect on [3H]thymidine incorporation into estrogen receptor positive MCF-7 human breast cancer cells at 5x10E-7M (control=48.6+/-3.6); type: functional, cell-based; method in brief: as §3
MCF7 [17] = test: Effect on Estrogen receptor positive MCF-7 human breast cancer cell proliferation at 5x10E-7M; type: functional; method in brief: as §1
[18] = target: T1, Estrogen receptor (Mus musculus); test: Anti-uterotrophic effect in hormone-dependent transplant MXT bearing mice as relative uterine weight in treated and control mice at 20 mg (control=100+/-30); type: functional
Mus musculus [19] = organism: Mus musculus; test: Anti-tumor activity in hormone-dependent transplant MXT mammary tumor bearing mice at 10 mg (control=534+/-652); type: functional, organism-based
MCF7 [20] = test: Effect on Estrogen receptor positive MCF-7 human breast cancer cell proliferation at 5x10E-6M (control = 22.3+/-3.3); type: functional; method in brief: as §1
MCF7 [21] = test: Effect on Estrogen receptor positive MCF-7 human breast cancer cell proliferation at 1x10E-6M (control = 22.3+/-3.3); type: functional; method in brief: as §1
Mus musculus [22] = organism: Mus musculus; test: Relative tumor weight in treated compared to control mice bearing hormone-dependent transplanted MXT mammary tumors at 10 mg; type: functional, organism-based
[23] = target: T1, Estrogen receptor (Mus musculus); test: Anti-uterotrophic effect in hormone-dependent transplant MXT bearing mice as relative uterine weight in treated and control mice at 10 mg (control=100+/-30); type: functional
[24] = target: T1, Estrogen receptor (Mus musculus); test: Uterotrophic effect in mice as relative uterine weight(mg) at 25 ug (control = 12.4+/-3.7); type: functional, tissue-based; method in brief: as §4
MCF7 [25] = test: Effect on [3H]thymidine incorporation into estrogen receptor positive MCF-7 human breast cancer cells at 1x10E-6M (control = 7.7+/-0.8); type: functional; method in brief: as §2
MCF7 [26] = test: Effect on [3H]thymidine incorporation into estrogen receptor positive MCF-7 human breast cancer cells at 5x10E-6M (control = 7.7+/-0.8); type: functional; method in brief: as §3
[27] = target: T1, Estrogen receptor (Mus musculus); test: Uterotrophic effect in mice as relative uterine weight(mg) at 250 ug (control = 12.4+/-3.7); type: functional, tissue-based; method in brief: as §4
Mus musculus [28] = organism: Mus musculus; test: Anti-tumor activity in hormone-dependent transplant MXT mammary tumor bearing mice at 20 mg (control=534+/-652); type: functional, organism-based

Relative uterus weight [6]: 16.3 mg
Relative uterus weight [9]: 12.7 mg
T/C [13]: 103%
Relative uterus weight [15]: 52.7 mg
Substance: [5-hydroxy-2-(4-hydroxyphenyl)-1-[omega-[(2-pyridylmethyl)amino]hexyl]indole]dichloroplatinum (II) complex
Cell no/dish (MCF7 [1]): 401000
Tumor weight (Mus musculus [2]): 80 mg
Cell no/dish (MCF7 [3]): 482000
T/C (MCF7 [4]): 57%
T/C (MCF7 [5]): 34%
Activity (MCF7 [7]): 27500
Activity (MCF7 [8]): 16700
T/C (MCF7 [10]): 64%
T/C (MCF7 [11]): 55%
Cell no/dish (MCF7 [12]): 345000
T/C (Mus musculus [14]): 40%
[3H] thymidine cpm/dish (MCF7 [16]): 33400
T/C (MCF7 [17]): 77%

T/C [18]: 113%
T/C [23]: 92%
Relative uterus weight [24]: 20.2 mg
Relative uterus weight [27]: 22.5 mg
Relative uterus weight [15]: 56.3 mg
Substance: [5-hydroxy-3-methyl-2-(4-hydroxyphenyl)-1-[omega-[(2-pyridylmethyl)amino]hexyl]indole]dichloroplatinum (II) complex
T/C (MCF7 [4]): 18%
Tumor weight (Mus musculus [19]): 195 mg
Cell no/dish (MCF7 [20]): 124000
Cell no/dish (MCF7 [21]): 116000
T/C (MCF7 [5]): 12%
T/C (Mus musculus [22]): 36%
T/C (MCF7 [10]): 52%
Activity (MCF7 [25]): 1400
T/C (MCF7 [11]): 56%
Activity (MCF7 [26]): 900
T/C (Mus musculus [14]): 22%
Tumor weight (Mus musculus [28]): 121 mg
